{"source": "ChEMBL document CHEMBL1152730", "about": "“Non-peptidic substrate-mimetic inhibitors of Akt as potential anti-cancer agents” (Bioorg Med Chem, 2009)", "note": "Numbered stars: 1 amine (or outer) side, 2 acyl side, 3 side chain; on linkers, the order of the positions; unused ones are H or OH. Square brackets hold non-standard residues; d marks the D form. Peptide text beside a SMILES is read from it. * marks the point of attachment. X2 = O=C(c1ccc(N[*:1])cc1-c1cccc2ccccc12)[*:2]; X1 = O=C(c1ccc(N[*:1])c(-c2ccccc2)c1)[*:2]; X3 = O=C(c1ccc(N[*:1])cc1-c1ccccc1)[*:2]; X4 = Cc1cc(C(=O)[*:2])ccc1N[*:1]; NHBn = c1ccc(CN*)cc1"}
{"target": "RAC-alpha serine/threonine-protein kinase (Homo sapiens, UniProt P31749)", "sequence (P31749 whole entry)": "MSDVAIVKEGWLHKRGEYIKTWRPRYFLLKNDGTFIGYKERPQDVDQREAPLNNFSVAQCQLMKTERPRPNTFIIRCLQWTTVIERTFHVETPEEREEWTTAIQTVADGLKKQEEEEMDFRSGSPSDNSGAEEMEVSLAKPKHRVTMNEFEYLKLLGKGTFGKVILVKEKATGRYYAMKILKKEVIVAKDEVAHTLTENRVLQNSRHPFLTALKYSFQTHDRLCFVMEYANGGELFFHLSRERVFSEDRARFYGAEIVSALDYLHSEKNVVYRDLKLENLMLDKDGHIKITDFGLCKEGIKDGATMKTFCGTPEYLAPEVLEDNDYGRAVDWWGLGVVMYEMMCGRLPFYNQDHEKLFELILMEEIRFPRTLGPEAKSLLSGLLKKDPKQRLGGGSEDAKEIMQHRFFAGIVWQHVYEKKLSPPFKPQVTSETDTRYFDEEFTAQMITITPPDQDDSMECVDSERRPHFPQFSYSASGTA", "test": "Inhibition of Akt1 by fluorescence polarization assay", "outline": "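Substrate 100 nM 5FAM-labelled GSK3-derived peptide, ATP 5 μM, inhibitor added from DMSO stock. Incubated 1 h at room temperature, then quenched with IMAP binding solution. Phosphorylation read by fluorescence polarization; IC50 determined.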", "units": {"IC50": "µM"}}
{"smiles": "CC(C)c1ccc(CN(Cc2ccc(C(C)C)cc2)c2ccc(NC(=O)c3ccc(NCCNC(=N)N)c(-c4ccccc4)c3)cc2)cc1", "IC50": 28}
{"smiles": "Cc1ccc(CN(Cc2ccc(C)cc2)c2ccc(NC(=O)c3ccc(NCCNC(=N)N)c(-c4ccccc4)c3)cc2)cc1", "IC50": 215}
{"smiles": "CC(=O)N[C@@H](CCCNC(=N)N)C(=O)Nc1ccc(C(=O)N[C@H](C(=O)N[C@@H](Cc2ccccc2)C(=O)NCc2ccccc2)C(C)C)c(-c2ccccc2)c1", "IC50": 173}
{"smiles": "N#Cc1ccc(CN(Cc2ccc(C#N)cc2)c2ccc(NC(=O)c3ccc(NCCNC(=N)N)c(-c4ccccc4)c3)cc2)cc1", "IC50": 19}
{"smiles": "N#Cc1ccc(-c2cc(C(=O)Nc3ccc(N(Cc4ccccc4)Cc4ccccc4)cc3)ccc2NCCNC(=N)N)cc1", "IC50": 78}
{"smiles": "NC(N)=NCC(=O)Nc1ccc(-c2cc3cc(N(Cc4ccccc4)Cc4ccccc4)ccc3[nH]2)cc1", "IC50": 126}
{"smiles": "CC(=O)NCC(=O)N[C@@H](CCCNC(=N)N)C(=O)N1CCC[C@H]1C(=O)N[C@@H](CCCNC(=N)N)C(=O)Nc1ccc(C(=O)N[C@H](C(=O)N[C@@H](Cc2ccccc2)C(=O)NCc2ccccc2)C(C)C)cc1C", "note": "(Ac-GRPR[X4]VF-NHBn)", "IC50": 50}
{"smiles": "N#Cc1ccc(CN(Cc2ccc(C#N)cc2)c2ccc(NC(=O)c3ccc(NCCNC(=N)N)c(-c4ccc5ccccc5c4)c3)cc2)cc1", "IC50": 17}
{"smiles": "CC(=O)N[C@@H](CCCNC(=N)N)C(=O)Nc1ccc(C(=O)Nc2ccc3c(=O)n(Cc4ccccc4)c(=O)n(Cc4ccccc4)c3c2)cc1", "IC50": 112}
{"smiles": "CC(=O)N[C@@H](CCCNC(=N)N)C(=O)Nc1ccc(C(=O)Nc2ccc3c(c2)c(=O)n(Cc2ccccc2)c(=O)n3Cc2ccccc2)cc1", "IC50": 232}
{"smiles": "N=C(N)NCCNc1ccc(C(=O)Nc2ccc(N(Cc3ccccc3)Cc3ccccc3)cc2)cc1-c1ccc2ccccc2c1", "IC50": 44}
{"smiles": "N=C(N)NCCNc1ccc(C(=O)Nc2ccc(N(Cc3ccccc3)Cc3ccccc3)cc2)cc1-c1ccc(-c2ccccc2)cc1", "IC50": 83}
{"smiles": "CC(=O)NCC(=O)N[C@@H](CCCNC(=N)N)C(=O)N1CCC[C@H]1C(=O)N[C@@H](CCCNC(=N)N)C(=O)Nc1ccc(C(=O)N[C@H](C(=O)N[C@@H](Cc2ccccc2)C(=O)NCc2ccccc2)C(C)C)c(-c2cccc3ccccc23)c1", "note": "(Ac-GRPR[X2]VF-NHBn)", "IC50": 78}
{"smiles": "COC(=O)c1ccc(-c2cc(C(=O)Nc3ccc(N(Cc4ccccc4)Cc4ccccc4)cc3)ccc2NCCNC(=N)N)cc1", "IC50": 158}
{"smiles": "CC(C)c1ccc(CN(Cc2ccc(C(C)C)cc2)c2ccc(NC(=O)c3ccc(NCCNC(=N)N)c(-c4ccc5ccccc5c4)c3)cc2)cc1", "IC50": 38}
{"smiles": "N#Cc1ccc(CN(Cc2ccc(C#N)cc2)c2ccc3[nH]c(-c4ccc(NC(=O)CN=C(N)N)cc4)cc3c2)cc1", "IC50": 32}
{"smiles": "N=C(N)NCCNc1ccc(C(=O)Nc2ccc(N(Cc3ccc(F)cc3)Cc3ccc(F)cc3)cc2)cc1-c1ccccc1", "IC50": 55}
{"smiles": "N=C(N)NCCNc1ccc(C(=O)Nc2ccc(N(Cc3cccc4ccccc34)Cc3cccc4ccccc34)cc2)cc1-c1ccccc1", "IC50": 43}
{"smiles": "CC(=O)NCC(=O)N[C@@H](CCCNC(=N)N)C(=O)N1CCC[C@H]1C(=O)N[C@@H](CCCNC(=N)N)C(=O)Nc1ccc(C(=O)N[C@H](C(=O)N[C@@H](Cc2ccccc2)C(=O)NCc2ccccc2)C(C)C)cc1-c1ccccc1", "note": "(Ac-GRPR[X1]VF-NHBn)", "IC50": "> 500"}
{"smiles": "CC(C)c1ccc(CN(Cc2ccc(C(C)C)cc2)c2ccc(NC(=O)c3ccc(NC(=O)CNC(=N)N)c(-c4ccc5ccccc5c4)c3)cc2)cc1", "IC50": 17}
{"smiles": "N#Cc1ccc(CN(Cc2ccc(C#N)cc2)c2ccc(NC(=O)c3ccc(NC(=O)CNC(=N)N)c(-c4ccc5ccccc5c4)c3)cc2)cc1", "IC50": 12}
{"smiles": "CC(=O)Nc1ccc(-c2cc(C(=O)Nc3ccc(N(Cc4ccccc4)Cc4ccccc4)cc3)ccc2NCCNC(=N)N)cc1", "IC50": 253}
{"smiles": "N=C(N)NCCNc1ccc(C(=O)Nc2ccc(N(Cc3ccccc3)Cc3ccccc3)cc2)cc1-c1ccccc1", "IC50": 84}
{"smiles": "N=C(N)NCCNc1ccc(C(=O)Nc2ccc(N(Cc3ccccc3)Cc3ccccc3)cc2)cc1", "IC50": 96}
{"smiles": "CC(=O)N[C@@H](CCCNC(=N)N)C(=O)Nc1ccc(C(=O)N[C@H](C(=O)N[C@@H](Cc2ccccc2)C(=O)NCc2ccccc2)C(C)C)cc1-c1ccccc1", "IC50": 288}
{"smiles": "N=C(N)NCCNc1ccc(C(=O)Nc2ccc(N(Cc3ccc4ccccc4c3)Cc3ccc4ccccc4c3)cc2)cc1-c1ccccc1", "IC50": 23}
{"smiles": "Cc1cccc(CN(Cc2cccc(C)c2)c2ccc(NC(=O)c3ccc(NCCNC(=N)N)c(-c4ccccc4)c3)cc2)c1", "IC50": 152}
{"smiles": "N=C(N)NCCNc1ccc(C(=O)Nc2ccc(N(Cc3ccc(-c4ccccc4)cc3)Cc3ccc(-c4ccccc4)cc3)cc2)cc1-c1ccccc1", "IC50": 84}
{"smiles": "CC(C)c1ccc(-c2cc(C(=O)Nc3ccc(N(Cc4ccccc4)Cc4ccccc4)cc3)ccc2NCCNC(=N)N)cc1", "IC50": 52}
{"smiles": "CC(=O)NCC(=O)N[C@@H](CCCNC(=N)N)C(=O)N1CCC[C@H]1C(=O)N[C@@H](CCCNC(=N)N)C(=O)Nc1ccc(C(=O)N[C@H](C(=O)N[C@@H](Cc2ccccc2)C(=O)NCc2ccccc2)C(C)C)c(-c2ccccc2)c1", "note": "(Ac-GRPR[X3]VF-NHBn)", "IC50": 16}
